Assay outcomes (PubChem BioAssay)
M1 antag: M1 muscarinic receptor (rat) antagonism; CHO-M1 cells, Fluo-4 calcium, ACh EC80 antagonist mode; hits give low values; B-score at 10 µM; 3.4% of 64,000 active; AID 628;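 active = calcium fluorescence response, raw or row-and-column corrected B-score, differing from the plate sample mean either way at a set confidence level, mostly lower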
D1 allo mod: allosteric modulators of human D1 dopamine receptor | AID 641 | P21728 | B-score at 10 µM | HEK293 D1, CRE-luciferase, dopamine EC30 potentiation; actives deviate in either direction | 5.9% of 58,000 active;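 active = luminescence count or its row- and column-corrected plate score outside the 99.7% band of the plate's sample wells, on either side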
Target sequence (P21728 whole entry, looked up): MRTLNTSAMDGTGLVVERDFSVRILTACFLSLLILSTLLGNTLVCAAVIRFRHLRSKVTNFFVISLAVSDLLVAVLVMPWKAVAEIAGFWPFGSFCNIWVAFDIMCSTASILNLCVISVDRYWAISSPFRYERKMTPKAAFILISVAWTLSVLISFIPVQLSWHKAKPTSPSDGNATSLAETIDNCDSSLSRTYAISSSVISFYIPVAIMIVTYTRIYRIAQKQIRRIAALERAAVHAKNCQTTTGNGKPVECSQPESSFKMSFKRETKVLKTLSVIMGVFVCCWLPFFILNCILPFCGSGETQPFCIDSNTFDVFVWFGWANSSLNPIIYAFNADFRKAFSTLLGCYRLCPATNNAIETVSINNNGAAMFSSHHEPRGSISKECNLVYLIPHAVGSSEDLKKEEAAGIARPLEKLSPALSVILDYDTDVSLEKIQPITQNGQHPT
S1P3 agonist: activates the human S1P3 receptor; 0.1% of 60,000 active; activation, % at 4.5 µM; S1P3 NFAT-BLA reporter cells, agonism, FRET ratio; relative to 1 µM S1P, basal subtracted; AID 373;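 active = activation above the screen-wide mean plus 3 SD, cut at about 4.5% in these data, passing the limit was not always enough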
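Measure – % activation relative to 1 µM S1P (100%), per plate · System – stable CHO line with human S1P3, Gα16, NFAT-BLA reporter · Timing – cells plated overnight, compound 4 h 37 °C, substrate 2 h RT · Technique – fluorescent BLA substrate, ex 405 nm, em 460/535 nm ratio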
S1P1 ag pot: S1P1 (human) agonism or agonism potentiation; S1P1 CRE-bla cells, forskolin, beta-lactamase FRET, potentiator mode; S1P1 agonist co-added at EC20, 2 nM; 100% = saturating reference agonist, 0% = basal; 0.57% of 56,000 active; activation, % at 9.5 µM;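 active = activation above a cutoff set at the mean activation of all tested compounds plus 3 SD, cut at about 54% in these data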;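 note: forskolin at 4 µM as EC80 and the EC20 agonist is SEW2871; 100% = SEW2871 at its EC100 plus forskolin at EC80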
M1 agonist: activates the M1 muscarinic receptor | CHO-M1 cells, Fluo-4 calcium fluorescence, agonist mode; hits give high values | B-score at 10 µM | 3% of 64,000 active;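 active = fluorescence rise, raw or as B-score row- and column-corrected plate score, outside the 99.7% band of its plate's samples, either direction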
D1 PAM confirm: confirmation of human D1 dopamine receptor allosteric modulators. shares compounds with D1 allo mod. HEK293 D1 CRE-luciferase, dopamine EC30 potentiation; hits give high values. luminescence at 10 µM. 88% of 2,200 active;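 active = luminescence in either of two replicates above the same-plate mean plus 3 SD of the low-dose dopamine control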
D1 ag no DA: D1 (human) signaling in absence of dopamine; shares compounds with D1 allo mod; HEK293 D1 CRE-luciferase, luminescence, no dopamine; hits give high values; luminescence at 10 µM; 0.8% of 1,900 active; in the data active = luminescence above about 3900
Isoprot counter: alters isoproterenol CRE-luciferase response in HEK293 cells. shares compounds with D1 allo mod. HEK293 D1 CRE-luciferase, isoproterenol EC30 counter-screen. calls only at 10 µM. 63% of 2,200 active. AID 647;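 active = luminescence in either replicate above plate mean of wells with a partly effective reference agonist dose plus 3 SD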;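 note: isoproterenol raises cAMP through native beta-adrenoceptor Gs so signal bypasses D1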
Active calls of the source: *; i = inactive; . = not tested or not shown; + = active, no number. Compounds with a hit are over-represented: about 11% of the library has one in this group of screens.

SMILES	M1 antag	D1 allo mod	S1P3 agonist	S1P1 ag pot	M1 agonist	D1 PAM confirm	D1 ag no DA	Isoprot counter
Cc1ccc(C)n1-n1cnc2scc(-c3cccs3)c2c1=O	0.13	17.5*	0.5	-47.9	-0.0546	24272*	1704	+
Cc1nn(Cc2ccc(Cl)cc2)c(C)c1NC(=O)c1cc(-c2ccc3c(c2)OCO3)on1	0.00934	-0.675	-1.0	34.8	-0.187	.	.	.
COc1ccc(Cc2noc(-c3ccc(OC)c(OC)c3)n2)cc1OC	-0.0954	12.1*	-1.4	-10.9	-0.801	10328*	1376	+
CN(C)S(=O)(=O)c1ccc2c(c1)c(=O)c(C(=O)N1CCOCC1)cn2C	0.882	0.47	1.5	-6.2	0.575	.	.	.
COCCn1c(=S)[nH]c2cc(C(=O)N3CCN(c4ccc(F)cc4)CC3)ccc2c1=O	0.0842	-1.53	.	.	-1.63	.	.	.
COc1ccc(-c2cc(C(F)F)n3ncc(C(=O)N4CCSCC4)c3n2)cc1	-0.129	5.23*	0.7	.	0.921	8908*	1552	+
Cn1c(=O)c2[nH]cnc2n(-c2ccccc2)c1=O	0.621	7.33*	-1.0	-14.9	1.17	23812*	1516	+
Cc1cc2oc(=O)cc(CN3CCN(Cc4ccccc4)CC3)c2cc1Cl	-0.313	-0.888	-0.7	-36.2	0.492	.	.	.
O=C(Nc1ccccc1C(=O)NCc1ccccc1)c1ccco1	-0.289	1.56	-0.9	.	1.32	.	.	.
CCCCC(=O)Nc1c(O)c2ccccc2[nH]c1=O	-0.202	-0.127	-4.2	-7.7	-0.312	.	.	.
N#Cc1c2c(nc(N)c1-c1ccccc1)CCCCC2	0.719	4.52*	.	.	-0.606	7208*	1532	i
c1ccc(Nc2nc3ccccc3[nH]2)nc1	0.256	-0.54	-1.5	9.1	0.0443	.	.	.
CCn1nnc(-c2ccccc2NC(=O)c2cc(OC)cc(OC)c2)n1	0.375	0.98	-1.1	-6.4	-0.39	.	.	.
CC1=C(C(=O)OC(C)C)C(C)C(C(=O)OC(C)C)=C(C)N1	-0.237	0.0493	0.2	-5.8	0	.	.	.
COc1ccc(N(C(=O)c2ccco2)S(=O)(=O)c2cccs2)cc1	-0.284	7.47*	-1.2	.	-0.0323	14396*	1668	+
COc1ccc(CCNC(=O)COc2ccc(S(=O)(=O)N3CCOCC3)cc2)cc1	0.273	0.654	0.9	2.9	0.299	.	.	.
Cc1ccc(C(=O)N2CCN(C(=O)c3ccc(C)c(C)c3)C(C)C2)cc1C (stereo not given)	0.129	-1.52	0.1	-22.9	1.25	.	.	.
Cc1oc(-c2ccc(Cl)cc2)nc1CN1CCC(C(=O)NCCCN2CCOCC2)CC1	-0.0353	3.65*	0.2	4.3	1.77	6764	1668	i
COC(=O)CSc1nc2sc(C)c(C)c2c(=O)n1C	-0.186	6.11*	-1.3	-25.7	0.201	7584*	848	+
O=C(CN1CCCCC1)Nc1cccc(-n2cnnn2)c1	0.0177	-0.807	-1.0	-7.3	-0.0238	.	.	.
Cc1noc(C)c1COC(=O)c1ccccc1Oc1ccccc1	-0.055	6.09*	1.2	-7.7	0.958	8776*	1556	+
CCOC(=O)C(C)Oc1cccc2c(=O)n(CC(=O)NCc3ccco3)ccc12 (stereo not given)	-0.0735	3.27*	-2.1	33.8	-0.622	6652*	1628	i
COc1cc(OC)c(-c2nn3c(C4CCCCC4)nnc3s2)cc1OC	-0.377	5.17*	0.3	-75.3	0.0409	10724*	1788	+
NC(=O)c1cc(-c2ccccc2)nc(Oc2ccccc2)n1	-0.5	8.86*	-2.3	-19.4	-0.464	10904*	.	+
CCOc1nc(Nc2ccc(-c3nc4ccccc4o3)cc2)nc(N2CCOCC2)n1	0.00788	0.00696	0.3	-34.8	0.031	.	.	.
SMILES	M1 antag	D1 allo mod	S1P3 agonist	S1P1 ag pot	M1 agonist	D1 PAM confirm	D1 ag no DA	Isoprot counter
CN(C)/C=N/c1c(C#N)cnn1-c1ncnc2sc(-c3ccccc3)cc12	-0.216	1.03	-0.3	-30.2	0.146	.	.	.
Cc1cc(NC(=O)c2cnc3ccccn3c2=O)no1	0.542	.	-1.6	5.6	0.198	.	.	.
CSc1ncccc1C(=O)OCC(=O)NC(=O)NCCC(C)C	-0.321	-0.087	0.2	-12.3	-0.431	.	.	.
COc1cc(CN(C(=O)c2ccco2)c2ccc(C)cc2)ccc1O	-0.694	9.48*	-1.1	.	-0.474	13744*	1484	+
Cc1onc(-c2ccccc2Cl)c1C(=O)NCc1ccccn1	-0.175	0.948	-0.6	.	-0.0644	.	.	.
COc1cccc(-c2nnc3sc(C4CCCCC4)nn23)c1	1.03	5.46*	-0.9	80.1*	-0.512	12024*	1460	+
CC(=O)c1nn(-c2cccc(Cl)c2)cc1C(=O)c1ccco1	-0.474	4.26*	-1.0	-47.8	-0.0484	12508*	1716	i
O=C(CSc1nnnn1-c1ccccc1)N1CCc2ccccc2C1	-0.839	5.38*	-1.3	1.9	0.221	5840*	.	i
O=C(Nc1ccccc1C(=O)NCc1ccco1)c1ccccc1	-0.654	5.3*	-0.1	-29.3	0.935	10828*	.	+
COc1cc(-c2nnc3sc(C4CCCCC4)nn23)cc(OC)c1OC	-0.886	7.42*	1.0	-16.3	4.72	15992*	1688	+
CCOc1ccc(NC(=O)Cn2nnc(C(=O)NCc3ccccc3OC)c2N)cc1	-0.223	4.29*	-0.9	8.1	0.439	4744	1560	i
Cc1c(NC(=O)CSc2nnc(-c3cccc(Cl)c3)o2)c(=O)n(-c2ccccc2)n1C	0.00311	0.176	-0.7	2.7	-0.349	.	.	.
Cn1c(=O)c2c(nc(SCCCO)n2Cc2ccccc2Cl)n(C)c1=O	-0.0495	3.87*	0.2	-9.4	0.454	6636*	1528	i
CCOC(=O)c1c(C)c(C(=O)NCc2ccccc2OC)c(C)n1C	-1.92	3.59*	1.0	-39.3	0.163	7232*	1476	i
CCCn1c(=O)c2ccccc2n2c(SCC(=O)c3ccc(F)cc3)nnc12	-0.483	-0.0301	0.7	3.6	-0.322	.	.	.
Cc1ccccc1NC(=O)Cc1nc(CSc2nnc(C3CCCCC3)n2N)cs1	-0.348	-0.379	.	.	0.04	.	.	.
COc1cc(-c2ccccc2)nc(N)n1	-0.167	2.2	.	.	0.062	.	.	.
CCOc1ccccc1NC(=O)c1ccccc1-c1nc(-c2ccccc2OC)no1	-0.464	-2.45	-0.8	11.6	5.16	.	.	.
